Reference: ChEMBL document CHEMBL4118033, “Total Synthesis, Configuration Assignment, and Cytotoxic Activity Evaluation of Protulactone A” (J Nat Prod, 2017)
Calls of active or inactive are those of the source. The rule behind the calls is not given here.

What was measured:
Type in all cases: functional, cell-based
SF-295 = test: Antiproliferative activity against human SF295 cells at 10 uM incubated for 48 hrs by sulforhodamine B assay
In short: (§1)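 Run by the NCI Developmental Therapeutics Program (Division of Cancer Treatment and Diagnosis) as part of the NCI60 human tumour cell line panel screen. Each compound was tested at a single dose of 10 μM. Results are reported as one-dose mean graphs.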

IGROV-1 = test: Antiproliferative activity against human IGROV1 cells at 10 uM incubated for 48 hrs by sulforhodamine B assay; in short: as §1
NCI-H226 = test: Antiproliferative activity against human NCI-H226 cells at 10 uM incubated for 48 hrs by sulforhodamine B assay; in short: as §1
NCI-H460 = test: Antiproliferative activity against human NCI-H460 cells at 10 uM incubated for 48 hrs by sulforhodamine B assay; in short: as §1
COLO 205 = test: Antiproliferative activity against human COLO205 cells at 10 uM incubated for 48 hrs by sulforhodamine B assay; in short: as §1
SW-620 = test: Antiproliferative activity against human SW620 cells at 10 uM incubated for 48 hrs by sulforhodamine B assay
In short: (§2)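 Run by the NCI Developmental Therapeutics Program (Division of Cancer Treatment and Diagnosis) as part of the NCI60 human tumour cell line panel. Each compound was tested in vitro at a single dose of 10 μM, and the data are reported as one-dose mean graphs across the panel.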

DU-145 = test: Antiproliferative activity against human DU145 cells at 10 uM incubated for 48 hrs by sulforhodamine B assay; in short: as §1
MOLT-4 = test: Antiproliferative activity against human MOLT4 cells at 10 uM incubated for 48 hrs by sulforhodamine B assay; in short: as §1
HCT-116 = test: Antiproliferative activity against human HCT116 cells at 10 uM incubated for 48 hrs by sulforhodamine B assay; in short: as §1
T47D = test: Antiproliferative activity against human T47D cells at 10 uM incubated for 48 hrs by sulforhodamine B assay; in short: as §2
LOX IMVI = test: Antiproliferative activity against human LOXIMVI cells at 10 uM incubated for 48 hrs by sulforhodamine B assay; in short: as §1
HOP-62 = test: Antiproliferative activity against human HOP62 cells at 10 uM incubated for 48 hrs by sulforhodamine B assay; in short: as §1
OVCAR-3 = test: Antiproliferative activity against human OVCAR3 cells at 10 uM incubated for 48 hrs by sulforhodamine B assay; in short: as §1
ACHN = test: Antiproliferative activity against human ACHN cells at 10 uM incubated for 48 hrs by sulforhodamine B assay; in short: as §1
NCI-H23 = test: Antiproliferative activity against human NCI-H23 cells at 10 uM incubated for 48 hrs by sulforhodamine B assay; in short: as §1
A498 = test: Antiproliferative activity against human A498 cells at 10 uM incubated for 48 hrs by sulforhodamine B assay; in short: as §1
RXF 393 = test: Antiproliferative activity against human RXF393 cells at 10 uM incubated for 48 hrs by sulforhodamine B assay; in short: as §1
786-0 = test: Antiproliferative activity against human 786-0 cells at 10 uM incubated for 48 hrs by sulforhodamine B assay; in short: as §1
MCF7 = test: Antiproliferative activity against human MCF7 cells at 10 uM incubated for 48 hrs by sulforhodamine B assay; in short: as §1
BT-549 = test: Antiproliferative activity against human BT549 cells at 10 uM incubated for 48 hrs by sulforhodamine B assay; in short: as §1
SK-OV-3 = test: Antiproliferative activity against human SKOV3 cells at 10 uM incubated for 48 hrs by sulforhodamine B assay; in short: as §1
M14 = test: Antiproliferative activity against human M14 cells at 10 uM incubated for 48 hrs by sulforhodamine B assay; in short: as §1
HL-60(TB) = test: Antiproliferative activity against human HL-60(TB) cells at 10 uM incubated for 48 hrs by sulforhodamine B assay
In short: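 Tested within the NCI60 cancer cell line panel screen run by the Developmental Therapeutics Program (Division of Cancer Treatment and Diagnosis, National Cancer Institute). Each stereoisomer was given at a single dose of 10 μM. Results are reported as one-dose mean graphs.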

SNB-75 = test: Antiproliferative activity against human SNB75 cells at 10 uM incubated for 48 hrs by sulforhodamine B assay; in short: as §2
NCI-H322M = test: Antiproliferative activity against human NCI-H322M cells at 10 uM incubated for 48 hrs by sulforhodamine B assay; in short: as §1
CAKI-1 = test: Antiproliferative activity against human Caki1 cells at 10 uM incubated for 48 hrs by sulforhodamine B assay; in short: as §1
U-251 = test: Antiproliferative activity against human U251 cells at 10 uM incubated for 48 hrs by sulforhodamine B assay; in short: as §2
HT-29 = test: Antiproliferative activity against human HT-29 cells at 10 uM incubated for 48 hrs by sulforhodamine B assay; in short: as §1
SN12C = test: Antiproliferative activity against human SN12C cells at 10 uM incubated for 48 hrs by sulforhodamine B assay; in short: as §1
HCC 2998 = test: Antiproliferative activity against human HCC2998 cells at 10 uM incubated for 48 hrs by sulforhodamine B assay; in short: as §1
MDA-MB-468 = test: Antiproliferative activity against human MDA-MB-468 cells at 10 uM incubated for 48 hrs by sulforhodamine B assay; in short: as §1
RPMI-8226 = test: Antiproliferative activity against human RPMI8226 cells at 10 uM incubated for 48 hrs by sulforhodamine B assay; in short: as §1
SNB-19 = test: Antiproliferative activity against human SNB19 cells at 10 uM incubated for 48 hrs by sulforhodamine B assay; in short: as §1
SK-MEL-5 = test: Antiproliferative activity against human SK-MEL-5 cells at 10 uM incubated for 48 hrs by sulforhodamine B assay; in short: as §1
OVCAR-4 = test: Antiproliferative activity against human OVCAR4 cells at 10 uM incubated for 48 hrs by sulforhodamine B assay; in short: as §1
Hs-578T = test: Antiproliferative activity against human Hs 578T cells at 10 uM incubated for 48 hrs by sulforhodamine B assay; in short: as §1
HOP-92 = test: Antiproliferative activity against human HOP92 cells at 10 uM incubated for 48 hrs by sulforhodamine B assay; in short: as §1
KM12 = test: Antiproliferative activity against human KM12 cells at 10 uM incubated for 48 hrs by sulforhodamine B assay; in short: as §1
EKVX = test: Antiproliferative activity against human EKVX cells at 10 uM incubated for 48 hrs by sulforhodamine B assay; in short: as §1
UO-31 = test: Antiproliferative activity against human UO31 cells at 10 uM incubated for 48 hrs by sulforhodamine B assay; in short: as §2
Malme-3M = test: Antiproliferative activity against human MALME-3M cells at 10 uM incubated for 48 hrs by sulforhodamine B assay; in short: as §1
OVCAR-8 = test: Antiproliferative activity against human OVCAR8 cells at 10 uM incubated for 48 hrs by sulforhodamine B assay; in short: as §1
A549 = test: Antiproliferative activity against human A549/ATCC cells at 10 uM incubated for 48 hrs by sulforhodamine B assay; in short: as §1
UACC-62 = test: Antiproliferative activity against human UACC62 cells at 10 uM incubated for 48 hrs by sulforhodamine B assay; in short: as §2

CC(=O)O[C@@H](C)[C@H]1O[C@H]2CC(=O)O[C@H]2[C@@H]1O
Activity (SF-295): inactive | Activity (IGROV-1): inactive | Activity (NCI-H226): inactive | Activity (NCI-H460): inactive | Activity (COLO 205): inactive | Activity (SW-620): inactive | Activity (DU-145): inactive | Activity (MOLT-4): inactive | Activity (HCT-116): inactive | Activity (T47D): inactive | Activity (LOX IMVI): inactive | Activity (HOP-62): inactive | Activity (OVCAR-3): inactive | Activity (ACHN): inactive | Activity (NCI-H23): inactive | Activity (A498): inactive | Activity (RXF 393): inactive | Activity (786-0): inactive | Activity (MCF7): inactive | Activity (BT-549): inactive | Activity (SK-OV-3): inactive | Activity (M14): inactive | Activity (HL-60(TB)): inactive | Activity (SNB-75): inactive | Activity (NCI-H322M): inactive | Activity (CAKI-1): inactive | Activity (U-251): inactive | Activity (HT-29): inactive | Activity (SN12C): inactive | Activity (HCC 2998): inactive | Activity (MDA-MB-468): inactive | Activity (RPMI-8226): inactive | Activity (SNB-19): inactive | Activity (SK-MEL-5): inactive | Activity (OVCAR-4): inactive | Activity (Hs-578T): inactive | Activity (HOP-92): inactive | Activity (KM12): inactive | Activity (EKVX): inactive | Activity (UO-31): inactive | Activity (Malme-3M): inactive | Activity (OVCAR-8): inactive | Activity (A549): inactive | Activity (UACC-62): inactive

CC(=O)O[C@H](C)[C@@H]1O[C@@H]2CC(=O)O[C@@H]2[C@H]1O
Activity (SF-295): inactive | Activity (IGROV-1): inactive | Activity (NCI-H226): inactive | Activity (NCI-H460): inactive | Activity (COLO 205): inactive | Activity (SW-620): inactive | Activity (DU-145): inactive | Activity (MOLT-4): inactive | Activity (HCT-116): inactive | Activity (T47D): inactive | Activity (LOX IMVI): inactive | Activity (HOP-62): inactive | Activity (OVCAR-3): inactive | Activity (ACHN): inactive | Activity (NCI-H23): inactive | Activity (A498): inactive | Activity (RXF 393): inactive | Activity (786-0): inactive | Activity (MCF7): inactive | Activity (BT-549): inactive | Activity (SK-OV-3): inactive | Activity (M14): inactive | Activity (HL-60(TB)): inactive | Activity (SNB-75): inactive | Activity (NCI-H322M): inactive | Activity (CAKI-1): inactive | Activity (U-251): inactive | Activity (HT-29): inactive | Activity (SN12C): inactive | Activity (HCC 2998): inactive | Activity (MDA-MB-468): inactive | Activity (RPMI-8226): inactive | Activity (SNB-19): inactive | Activity (SK-MEL-5): inactive | Activity (OVCAR-4): inactive | Activity (Hs-578T): inactive | Activity (HOP-92): inactive | Activity (KM12): inactive | Activity (EKVX): inactive | Activity (UO-31): inactive | Activity (Malme-3M): inactive | Activity (OVCAR-8): inactive | Activity (A549): inactive | Activity (UACC-62): inactive

CC(=O)O[C@@H](C)[C@@H]1O[C@@H]2CC(=O)O[C@@H]2[C@H]1O
Activity (SF-295): inactive | Activity (IGROV-1): inactive | Activity (NCI-H226): inactive | Activity (NCI-H460): inactive | Activity (COLO 205): inactive | Activity (SW-620): inactive | Activity (DU-145): inactive | Activity (MOLT-4): inactive | Activity (HCT-116): inactive | Activity (T47D): inactive | Activity (LOX IMVI): inactive | Activity (HOP-62): inactive | Activity (OVCAR-3): inactive | Activity (ACHN): inactive | Activity (NCI-H23): inactive | Activity (A498): inactive | Activity (RXF 393): inactive | Activity (786-0): inactive | Activity (MCF7): inactive | Activity (BT-549): inactive | Activity (SK-OV-3): inactive | Activity (M14): inactive | Activity (HL-60(TB)): inactive | Activity (SNB-75): inactive | Activity (NCI-H322M): inactive | Activity (CAKI-1): inactive | Activity (U-251): inactive | Activity (HT-29): inactive | Activity (SN12C): inactive | Activity (HCC 2998): inactive | Activity (MDA-MB-468): inactive | Activity (RPMI-8226): inactive | Activity (SNB-19): inactive | Activity (SK-MEL-5): inactive | Activity (OVCAR-4): inactive | Activity (Hs-578T): inactive | Activity (HOP-92): inactive | Activity (KM12): inactive | Activity (EKVX): inactive | Activity (UO-31): inactive | Activity (Malme-3M): inactive | Activity (OVCAR-8): inactive | Activity (A549): inactive | Activity (UACC-62): inactive

O=C1C[C@H]2O[C@H]([C@H](O)c3ccccc3)[C@H](O)[C@H]2O1
Activity (SF-295): Active | Activity (IGROV-1): Active | Activity (NCI-H226): Active | Activity (NCI-H460): Active | Activity (COLO 205): Active | Activity (SW-620): Active | Activity (DU-145): Active | Activity (MOLT-4): Active | Activity (HCT-116): Active | Activity (T47D): Active | Activity (LOX IMVI): Active | Activity (HOP-62): Active | Activity (OVCAR-3): Active | Activity (ACHN): Active | Activity (NCI-H23): Active | Activity (A498): Active | Activity (RXF 393): Active | Activity (786-0): Active | Activity (MCF7): Active | Activity (BT-549): Active | Activity (SK-OV-3): Active | Activity (M14): Active | Activity (HL-60(TB)): Active | Activity (SNB-75): Active | Activity (NCI-H322M): Active | Activity (CAKI-1): Active | Activity (U-251): Active | Activity (HT-29): Active | Activity (SN12C): Active | Activity (HCC 2998): Active | Activity (MDA-MB-468): Active | Activity (RPMI-8226): Active | Activity (SNB-19): Active | Activity (SK-MEL-5): Active | Activity (OVCAR-4): Active | Activity (Hs-578T): Active | Activity (HOP-92): Active | Activity (KM12): Active | Activity (EKVX): Active | Activity (UO-31): Active | Activity (Malme-3M): Active | Activity (OVCAR-8): Active | Activity (A549): Active | Activity (UACC-62): Active
